As a reminder, the MIC is the lowest concentration found to suppress growth. Lower therefore signals a more susceptible organism.

Common to all, as to format: functional
Test [1] has as its system Pseudomonas aeruginosa. Nature of the test: Antibacterial activity against Pseudomonas aeruginosa FE53G with inactivated mexZ and nuoG genes by microdilution method. For orientation: Broth dilution looks for growth in wells or tubes with falling amounts of substance.
Test [2] deals with Pseudomonas aeruginosa. Nature of the test: Antibacterial activity against Pseudomonas aeruginosa PAO1 by microdilution method.
For test [3], the system named is Pseudomonas aeruginosa. The experiment in a line: Antibacterial activity against Pseudomonas aeruginosa FE64 containing inactivated rplY and mexXY genes by microdilution method.
Test [4] relates to Pseudomonas aeruginosa. Nature of the test: Antibacterial activity against Pseudomonas aeruginosa FE57GU with inactivated rplY, nuoG and galU genes by […].
The test system of test [5] is Pseudomonas aeruginosa. Nature of the test: Antibacterial activity against Pseudomonas aeruginosa FE49 with inactivated galU gene by microdilution method.
Test [6] relates to Pseudomonas aeruginosa. The experiment in a line: Antibacterial activity against Pseudomonas aeruginosa FE57 containing inactivated rplY gene with pARAL25 by microdilution method. The method in brief:
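MIC for the rplY mutant carrying plasmid-borne rplY under the arabinose-inducible pBAD promoter. Cells grown with 150 μg/ml ticarcillin to keep the plasmid and 0.2% arabinose. Serial twofold dilution with about 10^4 bacteria per spot at 37°C.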

In test [7] the test system is Pseudomonas aeruginosa. Nature of the test: Antibacterial activity against Pseudomonas aeruginosa FE57 with inactivated rplY gene by microdilution method.
Test [8] relates to Pseudomonas aeruginosa. The experiment in a line: Antibacterial activity against Pseudomonas aeruginosa KJ7106 with inactivated PA5471 gene by microdilution method.
Test [9] relates to Pseudomonas aeruginosa. Nature of the test: Antibacterial activity against Pseudomonas aeruginosa FE57UZ with inactivated rplY, galU and mexZ genes […].
The subject of test [10] is Pseudomonas aeruginosa. The experiment in a line: Antibacterial activity against Pseudomonas aeruginosa FE53 with inactivated mexZ gene by microdilution method.
Test [11] concerns Pseudomonas aeruginosa. Nature of the test: Antibacterial activity against Pseudomonas aeruginosa FE10 with inactivated nuoG gene by microdilution method.
Test [12] has as its system Pseudomonas aeruginosa. The experiment in a line: Antibacterial activity against Pseudomonas aeruginosa FE60 containing inactivated mexXY gene by microdilution method.
Test [13] deals with Pseudomonas aeruginosa. The experiment in a line: Antibacterial activity against Pseudomonas aeruginosa FE57GUZ with inactivated rplY, nuoG, galU and mexZ genes […].
Test [14] relates to Pseudomonas aeruginosa. The experiment in a line: Antibacterial activity against Pseudomonas aeruginosa FE57G with inactivated rplY and nuoG genes by microdilution method.
The subject of test [15] is Pseudomonas aeruginosa. Nature of the test: Antibacterial activity against Pseudomonas aeruginosa FE63 containing inactivated rplY and PA5471 genes by microdilution method.
The test system of test [16] is Pseudomonas aeruginosa. The experiment in a line: Antibacterial activity against Pseudomonas aeruginosa FE53U with inactivated mexZ and galU genes by microdilution method.
Test [17] relates to Pseudomonas aeruginosa. The experiment in a line: Antibacterial activity against Pseudomonas aeruginosa FE57Z with inactivated rplY and mexZ genes by microdilution method.
The subject of test [18] is Pseudomonas aeruginosa. The experiment in a line: Antibacterial activity against Pseudomonas aeruginosa FE57U with inactivated rplY and galU genes by microdilution method.
For test [19], the system named is Pseudomonas aeruginosa. Nature of the test: Antibacterial activity against Pseudomonas aeruginosa FE53GU with inactivated mexZ, nuoG and galU genes by […].
The subject of test [20] is Pseudomonas aeruginosa. Nature of the test: Antibacterial activity against Pseudomonas aeruginosa FE57GZ with inactivated rplY, nuoG and mexZ genes […].
Test [21] concerns Pseudomonas aeruginosa. Nature of the test: Antibacterial activity against Pseudomonas aeruginosa FE10U with inactivated nuoG and galU genes by microdilution method.

Converted amounts (≈) assume the structure as drawn.

For `NCC[C@H](O)C(=O)N[C@@H]1C[C@H](N)[C@@H](O[C@H]2O[C@H](CN)[C@@H](O)[C@H](O)[C@H]2O)[C@H](O)[C@H]1O[C@H]1O[C@H](CO)[C@@H](O)[C@H](N)[C@H]1O` [AMIKACIN], the MIC against Pseudomonas aeruginosa [1] stood at 16 µg/mL (≈ 27.3 µM); against Pseudomonas aeruginosa [2] it was 4 µg/mL (≈ 6.83 µM); against Pseudomonas aeruginosa [3], 2 µg/mL (≈ 3.42 µM); in the test on Pseudomonas aeruginosa [4], 32 µg/mL (≈ 54.6 µM); with Pseudomonas aeruginosa [5], 8 µg/mL (≈ 13.7 µM); with Pseudomonas aeruginosa [6] it was 4 µg/mL (≈ 6.83 µM). Also, the MIC with Pseudomonas aeruginosa [7] came to 8 µg/mL (≈ 13.7 µM); in the test with Pseudomonas aeruginosa [8], 1 µg/mL (≈ 1.71 µM); against Pseudomonas aeruginosa [9], 32 µg/mL (≈ 54.6 µM); against Pseudomonas aeruginosa [10], 8 µg/mL (≈ 13.7 µM); against Pseudomonas aeruginosa [11], 8 µg/mL (≈ 13.7 µM); against Pseudomonas aeruginosa [12], 1 µg/mL (≈ 1.71 µM). Further, the MIC with Pseudomonas aeruginosa [13] was 64 µg/mL (≈ 109 µM); with Pseudomonas aeruginosa [14], 32 µg/mL (≈ 54.6 µM); against Pseudomonas aeruginosa [15] it was 2 µg/mL (≈ 3.42 µM); against Pseudomonas aeruginosa [16], 16 µg/mL (≈ 27.3 µM); in the test with Pseudomonas aeruginosa [17], 16 µg/mL (≈ 27.3 µM); in the test with Pseudomonas aeruginosa [18] it was 16 µg/mL (≈ 27.3 µM). For the same compound, the MIC is 32 µg/mL (≈ 54.6 µM) in the test on Pseudomonas aeruginosa [19], 32 µg/mL (≈ 54.6 µM) in the test on Pseudomonas aeruginosa [20] and 8 µg/mL (≈ 13.7 µM) against Pseudomonas aeruginosa [21].

Turning to `CO/N=C(\C(=O)N[C@@H]1C(=O)N2C(C(=O)[O-])=C(C[N+]3(C)CCCC3)CS[C@H]12)c1csc(N)n1` [CEFEPIME], the MIC in the test with Pseudomonas aeruginosa [1] was determined as 16 µg/mL (≈ 33.3 µM); against Pseudomonas aeruginosa [2] it was 4 µg/mL (≈ 8.32 µM); against Pseudomonas aeruginosa [3], 2 µg/mL (≈ 4.16 µM); against Pseudomonas aeruginosa [4], 8 µg/mL (≈ 16.6 µM); in the test with Pseudomonas aeruginosa [5], 4 µg/mL (≈ 8.32 µM); against Pseudomonas aeruginosa [7], 4 µg/mL (≈ 8.32 µM). Moreover, the MIC was determined as 4 µg/mL (≈ 8.32 µM) against Pseudomonas aeruginosa [8]; 16 µg/mL (≈ 33.3 µM) with Pseudomonas aeruginosa [9]; 16 µg/mL (≈ 33.3 µM) against Pseudomonas aeruginosa [10]; 4 µg/mL (≈ 8.32 µM) with Pseudomonas aeruginosa [11]; 4 µg/mL (≈ 8.32 µM) against Pseudomonas aeruginosa [12]; 16 µg/mL (≈ 33.3 µM) against Pseudomonas aeruginosa [13]. Also, the MIC came to 4 µg/mL (≈ 8.32 µM) in the test with Pseudomonas aeruginosa [14]; 2 µg/mL (≈ 4.16 µM) in the test with Pseudomonas aeruginosa [15]; 16 µg/mL (≈ 33.3 µM) in the test on Pseudomonas aeruginosa [16]; 16 µg/mL (≈ 33.3 µM) with Pseudomonas aeruginosa [17]; 4 µg/mL (≈ 8.32 µM) in the test on Pseudomonas aeruginosa [18]; 16 µg/mL (≈ 33.3 µM) in the test on Pseudomonas aeruginosa [19]. Moreover, the results for the MIC against Pseudomonas aeruginosa [20] and in the test on Pseudomonas aeruginosa [21] were 16 µg/mL (≈ 33.3 µM) and 4 µg/mL (≈ 8.32 µM), respectively.

As to `O=C(O)c1cn(C2CC2)c2cc(N3CCNCC3)c(F)cc2c1=O` [CIPROFLOXACIN], the MIC in the test with Pseudomonas aeruginosa [1], against Pseudomonas aeruginosa [9], with Pseudomonas aeruginosa [10], in the test on Pseudomonas aeruginosa [13], in the test on Pseudomonas aeruginosa [17] and in the test on Pseudomonas aeruginosa [19] was 1 µg/mL (≈ 3.02 µM) throughout. The MIC in the test with Pseudomonas aeruginosa [20] stood at 1 µg/mL (≈ 3.02 µM).

`NC[C@H]1O[C@H](O[C@H]2[C@H](O)[C@@H](O[C@H]3O[C@H](CO)[C@@H](O)[C@H](N)[C@H]3O)[C@H](N)C[C@@H]2N)[C@H](O)[C@@H](O)[C@@H]1O` [KANAMYCIN]: the MIC against Pseudomonas aeruginosa [1] was 256 µg/mL (≈ 528 µM); against Pseudomonas aeruginosa [2], 64 µg/mL (≈ 132 µM); against Pseudomonas aeruginosa [4], 512 µg/mL (≈ 1060 µM); in the test with Pseudomonas aeruginosa [5], 128 µg/mL (≈ 264 µM); with Pseudomonas aeruginosa [7] it was 256 µg/mL (≈ 528 µM); in the test with Pseudomonas aeruginosa [9], 512 µg/mL (≈ 1060 µM). Besides, the MIC was 128 µg/mL (≈ 264 µM) in the test on Pseudomonas aeruginosa [10]; 256 µg/mL (≈ 528 µM) in the test on Pseudomonas aeruginosa [11]; 1020 µg/mL (≈ 2110 µM) in the test on Pseudomonas aeruginosa [13]; 512 µg/mL (≈ 1060 µM) in the test with Pseudomonas aeruginosa [14]; 256 µg/mL (≈ 528 µM) in the test with Pseudomonas aeruginosa [16]; 256 µg/mL (≈ 528 µM) against Pseudomonas aeruginosa [17]. Moreover, the MIC against Pseudomonas aeruginosa [18] is 256 µg/mL (≈ 528 µM); against Pseudomonas aeruginosa [19] it was 512 µg/mL (≈ 1060 µM); in the test on Pseudomonas aeruginosa [20], 1020 µg/mL (≈ 2110 µM); in the test with Pseudomonas aeruginosa [21] it was 256 µg/mL (≈ 528 µM).

Take `CCN[C@@H]1C[C@H](N)[C@@H](O[C@H]2OC(CN)=CC[C@H]2N)[C@H](O)[C@H]1O[C@H]1OC[C@](C)(O)[C@H](NC)[C@H]1O` [NETILMICIN]: the MIC in the test with Pseudomonas aeruginosa [1] is 16 µg/mL (≈ 33.6 µM); against Pseudomonas aeruginosa [2], 4 µg/mL (≈ 8.41 µM); against Pseudomonas aeruginosa [4] it was 64 µg/mL (≈ 135 µM); against Pseudomonas aeruginosa [5] it was 8 µg/mL (≈ 16.8 µM); with Pseudomonas aeruginosa [7] it was 8 µg/mL (≈ 16.8 µM); against Pseudomonas aeruginosa [9], 64 µg/mL (≈ 135 µM). The MIC against Pseudomonas aeruginosa [10] was found to be 8 µg/mL (≈ 16.8 µM); in the test on Pseudomonas aeruginosa [11], 8 µg/mL (≈ 16.8 µM); with Pseudomonas aeruginosa [13], 256 µg/mL (≈ 538 µM); in the test on Pseudomonas aeruginosa [14], 16 µg/mL (≈ 33.6 µM); against Pseudomonas aeruginosa [16] it was 16 µg/mL (≈ 33.6 µM); against Pseudomonas aeruginosa [17] it was 16 µg/mL (≈ 33.6 µM). Also, the MIC with Pseudomonas aeruginosa [18] stood at 16 µg/mL (≈ 33.6 µM); against Pseudomonas aeruginosa [19], 64 µg/mL (≈ 135 µM); in the test with Pseudomonas aeruginosa [20], 128 µg/mL (≈ 269 µM); against Pseudomonas aeruginosa [21], 8 µg/mL (≈ 16.8 µM).

On to `NC[C@H]1O[C@H](O[C@H]2[C@H](O)[C@@H](O[C@H]3O[C@H](CO)[C@@H](O)[C@H](N)[C@H]3O)[C@H](N)C[C@@H]2N)[C@H](N)C[C@@H]1O` [TOBRAMYCIN], for which the MIC in the test with Pseudomonas aeruginosa [1] is 2 µg/mL (≈ 4.28 µM); in the test with Pseudomonas aeruginosa [2], 0.5 µg/mL (≈ 1.07 µM); in the test on Pseudomonas aeruginosa [3], 0.5 µg/mL (≈ 1.07 µM); with Pseudomonas aeruginosa [4], 4 µg/mL (≈ 8.56 µM); against Pseudomonas aeruginosa [5], 1 µg/mL (≈ 2.14 µM); in the test with Pseudomonas aeruginosa [6] it was 0.25 µg/mL (≈ 0.535 µM). Besides, the MIC in the test with Pseudomonas aeruginosa [7] is 1 µg/mL (≈ 2.14 µM); in the test on Pseudomonas aeruginosa [8], 0.25 µg/mL (≈ 0.535 µM); against Pseudomonas aeruginosa [9], 4 µg/mL (≈ 8.56 µM); with Pseudomonas aeruginosa [10], 1 µg/mL (≈ 2.14 µM); in the test with Pseudomonas aeruginosa [11] it was 1 µg/mL (≈ 2.14 µM); against Pseudomonas aeruginosa [12], 0.25 µg/mL (≈ 0.535 µM). Also, the MIC was 8 µg/mL (≈ 17.1 µM) against Pseudomonas aeruginosa [13]; 2 µg/mL (≈ 4.28 µM) with Pseudomonas aeruginosa [14]; 0.5 µg/mL (≈ 1.07 µM) against Pseudomonas aeruginosa [15]; 2 µg/mL (≈ 4.28 µM) against Pseudomonas aeruginosa [16]; 2 µg/mL (≈ 4.28 µM) against Pseudomonas aeruginosa [17]; 2 µg/mL (≈ 4.28 µM) with Pseudomonas aeruginosa [18]. Also, the MIC against Pseudomonas aeruginosa [19] came out at 4 µg/mL (≈ 8.56 µM); with Pseudomonas aeruginosa [20], 4 µg/mL (≈ 8.56 µM); in the test with Pseudomonas aeruginosa [21], 2 µg/mL (≈ 4.28 µM).

Regarding GENTAMICIN, the MIC in the test on Pseudomonas aeruginosa [1] was 8 µg/mL; in the test on Pseudomonas aeruginosa [2], 1 µg/mL; against Pseudomonas aeruginosa [3] it was 0.25 µg/mL; against Pseudomonas aeruginosa [5], 2 µg/mL; in the test with Pseudomonas aeruginosa [6], 1 µg/mL; against Pseudomonas aeruginosa [7], 2 µg/mL. Further, the MIC against Pseudomonas aeruginosa [8] amounted to 0.125 µg/mL; against Pseudomonas aeruginosa [10] it was 4 µg/mL; with Pseudomonas aeruginosa [11], 2 µg/mL; against Pseudomonas aeruginosa [12], 0.125 µg/mL; against Pseudomonas aeruginosa [14] it was 8 µg/mL; in the test on Pseudomonas aeruginosa [15], 0.25 µg/mL. The minimum inhibitory concentration (MIC) against Pseudomonas aeruginosa [16] was determined as 8 µg/mL; against Pseudomonas aeruginosa [17], 8 µg/mL; in the test with Pseudomonas aeruginosa [18] it was 8 µg/mL; in the test on Pseudomonas aeruginosa [21] it was 4 µg/mL.
